This note sets out measurements from ChEMBL document CHEMBL4261600 (Eur J Med Chem, 2018).

Activity calls are given as the source filed them. The rule behind the calls is not given here.

The nature of data set [1]: Antiproliferative activity against human MEC2 cells after 72 hrs by Celltiter-Glo assay. The data set is classed as functional. As to conditions: MEC2, 72 h. Summed up: (§1)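 Cells seeded at 3000/well in 96-well plates, exposed to serially diluted compound for 72 h at 37 °C, 5% CO2. Viability read by CellTiter-Glo luminescence and normalized to DMSO control. GI50 derived from curve fit, mean of three independent measurements. Culture media: DMEM/10% FBS for adherent lines; IMDM for MV4-11 and MEC-1/2; RPMI 1640 for suspension lines and CHL.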
A general note: In ATP-based viability assays light output follows the ATP content of the culture.

The species entered for data set [2] is Homo sapiens. Nature of the data set: Induction of apoptosis in human MEC1 cells assessed as decrease in caspase-3 level after 24 hrs by immunoblotting analysis. The data set is classed as functional, cell-based.
Data set [3] has as its system MV4-11. As to the kind of experiment: Induction of apoptosis in human MV4-11 cells assessed as decrease in c-MYC level at 0.01 uM after 24 hrs by immunoblotting analysis. The data set is classed as functional, cell-based. On the technique in general: A western blot detects proteins with antibodies after separation by electrophoresis.
Data set [4] in a line: Antiproliferative activity against CHO cells after 72 hrs by Celltiter-Glo assay. The settings on record: chinese hamster. It counts as cell-based, Cricetulus griseus. Summed up: as §1
A further data set deals with SKM-1. As to the kind of experiment: Antiproliferative activity against human SKM1 cells after 72 hrs by Celltiter-Glo assay. It counts as functional. The settings on record: SKM-1, 72 h. An outline of the steps:
as §1

Data set [5] has as its system HL-60. Nature of the data set: Induction of apoptosis in human HL60 cells assessed as decrease in MCL-1 level at 0.01 uM after 24 hrs by immunoblotting analysis. The data set is classed as functional, cell-based.
In the next data set the test system is SK-N-BE(2)-M17. Nature of the data set: Antiproliferative activity against human BE(2)-M17 cells after 72 hrs by Celltiter-Glo assay. The data set is classed as functional. As to conditions: SK-N-BE(2)-M17, 72 h. An outline of the steps:
as §1

The next data set has as its system A-431. As to the kind of experiment: Antiproliferative activity against human A431 cells after 72 hrs by Celltiter-Glo assay. The settings on record: A-431, 72 h. The data set is classed as functional. Summed up:
as §1

Data set [6] relates to MV4-11. Nature of the data set: Induction of apoptosis in human MV4-11 cells assessed as decrease in caspase-3 level after 24 hrs by immunoblotting analysis. It counts as functional, cell-based.
Another data set concerns U-937. As to the kind of experiment: Antiproliferative activity against human U937 cells after 72 hrs by Celltiter-Glo assay. The data set is classed as functional. The settings on record: U-937, 72 h. Summed up:
as §1

A further data set concerns Ramos. Nature of the data set: Antiproliferative activity against human Ramos cells after 72 hrs by Celltiter-Glo assay. The data set is classed as functional. An outline of the steps: as §1
In a further data set the test system is MOLM-13. Nature of the data set: Antiproliferative activity against human MOLM13 cells after 72 hrs by Celltiter-Glo assay. It counts as functional. As to conditions: MOLM-13, 72 h. Summed up: as §1
Data set [7] has as its system MV4-11. As to the kind of experiment: Induction of apoptosis in human MV4-11 cells assessed as decrease in MCL-1 level at 0.01 uM after 24 hrs by immunoblotting analysis. The data set is classed as functional, cell-based.
Data set [8] concerns HL-60. As to the kind of experiment: Induction of apoptosis in human HL60 cells assessed as decrease in c-MYC level at 0.01 uM after 24 hrs by immunoblotting analysis. It counts as functional, cell-based.
For data set [9], the species on record is Homo sapiens. As to the kind of experiment: Induction of apoptosis in human MEC1 cells assessed as decrease in MCL-1 level at 0.01 uM after 24 hrs by immunoblotting analysis. The data set is classed as functional, cell-based.
The species named for data set [10] is Homo sapiens. As to the kind of experiment: Induction of apoptosis in human MEC1 cells assessed as decrease in c-MYC level at 0.01 uM after 24 hrs by immunoblotting analysis. It counts as functional, cell-based.
Another data set concerns A-375. Nature of the data set: Antiproliferative activity against human A375 cells after 72 hrs by Celltiter-Glo assay. The data set is classed as functional. As to conditions: A-375, 72 h. An outline of the steps:
as §1

For another data set, the system named is COLO 205. As to the kind of experiment: Antiproliferative activity against human COLO205 cells after 72 hrs by Celltiter-Glo assay. The settings on record: COLO 205, 72 h. The data set is classed as functional. Summed up: as §1
In the next data set the test system is GISTT1. Nature of the data set: Antiproliferative activity against human GISTT1 cells after 72 hrs by Celltiter-Glo assay. It counts as functional. As to conditions: GISTT1, 72 h. An outline of the steps: as §1
The test system of the next data set is MOLM-14. As to the kind of experiment: Antiproliferative activity against human MOLM14 cells after 72 hrs by Celltiter-Glo assay. It counts as functional. The settings on record: MOLM-14, 72 h. Summed up:
as §1

A short description of data set [11]: Antiproliferative activity against human MEC1 cells after 72 hrs by Celltiter-Glo assay. The data set is classed as functional. As to conditions: MEC1, 72 h. An outline of the steps: as §1
In data set [12] the test system is HL-60. Nature of the data set: Antiproliferative activity against human HL60 cells after 72 hrs by Celltiter-Glo assay. The data set is classed as functional. The settings on record: HL-60, 72 h. Summed up: as §1
In data set [13] the test system is HL-60. Nature of the data set: Induction of apoptosis in human HL60 cells assessed as decrease in caspase-3 level after 24 hrs by immunoblotting analysis. It counts as functional, cell-based.
Another data set relates to OCI-AML-3. As to the kind of experiment: Antiproliferative activity against human OCI-AML3 cells after 72 hrs by Celltiter-Glo assay. The data set is classed as functional. The settings on record: OCI-AML-3, 72 h. Summed up: as §1
The target of another data set is CDK9/Cyclin K (Homo sapiens, UniProt P50750). Nature of the data set: Inhibition of CDK9/Cyclin K (unknown origin) using PDKtide as substrate incubated at 37 degreeC for 1 hr followed by incubation at room temperature for 5 mins by ADP-Glo reagent based luminescence assay. It counts as protein-complex assay. For orientation: ADP-Glo first removes unused ATP, then detects ADP through luciferase.

Data set [14] is described as follows: Antiproliferative activity against Chinese hamster CHL cells after 72 hrs by Celltiter-Glo assay. The settings on record: Cricetulus griseus.
In data set [15] the test system is MV4-11. Nature of the data set: Antiproliferative activity against human MV4-11 cells after 72 hrs by Celltiter-Glo assay. It counts as functional. As to conditions: MV4-11, 72 h. An outline of the steps:
as §1

Sequence of CDK9/Cyclin K (P50750 whole entry): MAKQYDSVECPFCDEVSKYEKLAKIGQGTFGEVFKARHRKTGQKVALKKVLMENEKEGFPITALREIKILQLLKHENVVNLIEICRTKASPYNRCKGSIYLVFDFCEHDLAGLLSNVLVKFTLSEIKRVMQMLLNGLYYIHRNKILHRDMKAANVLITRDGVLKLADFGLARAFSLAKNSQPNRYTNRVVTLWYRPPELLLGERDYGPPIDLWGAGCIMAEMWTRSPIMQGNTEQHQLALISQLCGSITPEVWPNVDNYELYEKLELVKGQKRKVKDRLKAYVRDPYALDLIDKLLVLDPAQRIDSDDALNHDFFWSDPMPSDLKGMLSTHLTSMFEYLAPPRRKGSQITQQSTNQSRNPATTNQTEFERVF
Sequence of CDK9/Cyclin K (O75909 whole entry, further chain): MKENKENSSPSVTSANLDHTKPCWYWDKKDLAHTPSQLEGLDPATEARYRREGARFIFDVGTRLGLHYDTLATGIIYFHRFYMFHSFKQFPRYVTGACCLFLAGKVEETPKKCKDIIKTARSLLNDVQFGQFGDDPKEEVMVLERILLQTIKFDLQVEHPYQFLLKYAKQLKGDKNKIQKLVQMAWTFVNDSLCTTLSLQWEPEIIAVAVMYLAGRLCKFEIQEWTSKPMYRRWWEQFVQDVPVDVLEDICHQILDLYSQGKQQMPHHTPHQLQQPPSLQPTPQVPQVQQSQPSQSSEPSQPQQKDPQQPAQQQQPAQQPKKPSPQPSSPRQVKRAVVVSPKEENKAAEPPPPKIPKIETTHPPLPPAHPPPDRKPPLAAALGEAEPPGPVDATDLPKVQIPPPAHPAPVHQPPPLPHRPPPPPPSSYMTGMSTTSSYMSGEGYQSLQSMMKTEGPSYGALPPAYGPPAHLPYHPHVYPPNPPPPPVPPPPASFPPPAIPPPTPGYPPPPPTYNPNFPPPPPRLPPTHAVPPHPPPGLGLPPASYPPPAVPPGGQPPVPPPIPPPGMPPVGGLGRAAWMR

As to `CCc1cnn2c(NCc3ccc[n+]([O-])c3)cc(N3CCCC[C@H]3CCO)nc12` [DINACICLIB], the GI50 in data set [1] was 11 nM; with SKM-1 it was 11 nM; in the data set on SK-N-BE(2)-M17, 21 nM; in the data set on A-431, 11 nM; with U-937, 10 nM; in the data set on Ramos, 8.6 nM. For the same compound, the GI50 in the data set with MOLM-13 was determined as 3.3 nM; with A-375, 11 nM; in the data set on COLO 205, 6.8 nM; in the data set on GISTT1 it was 8.8 nM; in the data set with MOLM-14 it was 4.5 nM; in [11], 3.6 nM. The GI50 in the data set on HL-60 [12] is 8 nM; in the data set with OCI-AML-3 it was 13 nM. The Activity entry in the data set listed under Homo sapiens [2], with MV4-11 [6] and with HL-60 [13] was “Dose-dependent effect” in each case. Further, the result with MV4-11 [3], in the data set with HL-60 [5], with MV4-11 [7], in the data set on HL-60 [8], in the data set filed under Homo sapiens [9] and in the data set listed under Homo sapiens [10] was Active. Moreover, the 50% growth inhibitory concentration (GI50) at 72 h in data set [4] came to 160 nM.

As for `N[C@H]1CC[C@H](Nc2cc(-c3csc(NCC4CCOCC4)n3)c(Cl)cn2)CC1`, at CDK9/Cyclin K, the half-inhibitory concentration (IC50) was 22 nM. Besides, the 50% growth inhibitory concentration (GI50) in data set [14] turned out to be 3.5 µM; in the data set on MV4-11 [15] it was 140 nM; in [11], 270 nM.

As usually defined, the GI50 is the concentration that inhibits growth by half. High values mean less potent growth inhibition, low ones more potent growth inhibition. What is called IC50 is the midpoint of a concentration-inhibition curve. A low value points to higher potency.
